Values after ≈ are worked out from the molar mass of the structure shown. Active and inactive are the calls of the source. No cut-off for these calls is given here. Bridge positions count the residues as written; N and C are the ends. Square brackets hold non-standard residues; d marks the D form. Peptide text beside a SMILES is read from it. * marks the point of attachment. Tetradecenoyl(2E,13-Me) = CC(C)CCCCCCCCC/C=C/C(=O)*; d(aThr) = C[C@@H](O)[C@@H](N)C(=O)O; dPip = O=C(O)[C@H]1CCCCN1; Dap = NC[C@H](N)C(=O)O
What was measured:
Staphylococcus simulans [1] = assay: Antibacterial activity against Staphylococcus simulans 22 assessed as inhibition of bacterial growth incubated for 16 hrs in presence of lipid I by broth microdilution assay; assay type: functional, organism-based
Summary of the method: (§1)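 The antibiotic was pre-incubated with the cell wall precursor (e.g. UDP-GlcNAc, C55-PP, C55-P) before being given to the bacteria, with vancomycin as positive control.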

Staphylococcus simulans [2] = assay: Antibacterial activity against Staphylococcus simulans 22 assessed as inhibition of bacterial growth incubated for 16 hrs in presence of lipid II by broth microdilution assay; assay type: functional, organism-based; summary of the method: as §1
Staphylococcus simulans [3] = assay: Antibacterial activity against Staphylococcus simulans 22 assessed as inhibition of bacterial growth incubated for 16 hrs in presence of UDP-MurNAc-pp by broth microdilution assay; assay type: functional, organism-based; summary of the method: as §1
Staphylococcus simulans [4] = assay: Antibacterial activity against Staphylococcus simulans 22 assessed as inhibition of bacterial growth incubated for 16 hrs in presence of UDP-GlcNAc by broth microdilution assay; assay type: functional, organism-based; summary of the method: as §1
Staphylococcus simulans [5] = assay: Antibacterial activity against Staphylococcus simulans 22 assessed as inhibition of bacterial growth incubated for 16 hrs in presence of C55-P by broth microdilution assay; assay type: functional, organism-based; summary of the method: as §1
Staphylococcus simulans [6] = assay: Antibacterial activity against Staphylococcus simulans 22 assessed as inhibition of bacterial growth incubated for 16 hrs in presence of C55-PP by broth microdilution assay; assay type: functional, organism-based; summary of the method: as §1
Staphylococcus simulans [7] = assay: Antibacterial activity against Staphylococcus simulans 22 assessed as inhibition of bacterial growth incubated for 16 hrs in presence of C15-PP by broth microdilution assay; assay type: functional, organism-based; summary of the method: as §1
Staphylococcus simulans [8] = assay: Antibacterial activity against Staphylococcus simulans 22 assessed as inhibition of bacterial growth incubated for 16 hrs in presence of C15-P by broth microdilution assay; assay type: functional, organism-based; summary of the method: as §1
Staphylococcus aureus [9] = assay: Antibacterial activity against Staphylococcus aureus ATCC 29213 assessed as inhibition of bacterial growth incubated for 16 hrs by broth microdilution assay; assay type: functional
Summary of the method: (§2)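 MICs were read in µg/mL against indicator strains S. aureus 29213 and S. simulans 22. The growth medium was supplemented with Ca2+ at 5.0 or 10 mM.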

Staphylococcus aureus [10] = assay: Antibacterial activity against Staphylococcus aureus ATCC 29213 assessed as inhibition of bacterial growth incubated for 16 hrs in presence of 10 mM Ca2+ by broth microdilution assay; assay type: functional
Summary of the method: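 MIC, read in µg/mL, was determined in growth medium supplemented with Ca2+ at a final 10 mM. The same strain was also tested at 5 mM Ca2+ to check how calcium level affects the MIC.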

Staphylococcus simulans [11] = assay: Antibacterial activity against Staphylococcus simulans 22 assessed as inhibition of bacterial growth incubated for 16 hrs in presence of 5 mM Ca2+ by broth microdilution assay; assay type: functional; summary of the method: as §2
Staphylococcus simulans [12] = assay: Antibacterial activity against Staphylococcus simulans 22 assessed as inhibition of bacterial growth incubated for 16 hrs in presence of 10 mM Ca2+ by broth microdilution assay; assay type: functional; summary of the method: as §2
[13] = Binding affinity to calcium at 60 uM in pH 7.4 buffer by CD spectroscopy
Staphylococcus aureus [14] = assay: Induction of UDP-MurNAc-pentapeptide accumulation in Staphylococcus aureus ATCC 29213 at 10 times MIC incubated for 60 mins by HPLC analysis; assay type: functional
[15] = Binding affinity to undecaprenyl phosphate (C55-P) at 0.5 to 2 equiv in Ca2+-containing buffer incubated for 2 hrs by TLC-based binding assay; conditions: dose 0.5-2 equiv
[16] = Binding affinity to lipid II at 0.5 to 2 equiv in Ca2+-containing buffer incubated for 2 hrs by TLC-based binding assay; conditions: dose 0.5-2 equiv
[17] = Binding affinity to undecaprenyl phosphate (C55-P) assessed as reduction in lipid II synthesis at 0.5 to 2 equiv in presence of UDP-GlcNAc, UDPMurNAc-pentapeptide and Micrococcus flavus membrane vesicles and measured after 2 hrs by TLC analysis; conditions: dose 0.5-2 equiv
Summary of the method: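 C55-P was pre-treated with the antibiotic over a range of concentrations. UDP-GlcNAc, UDP-MurNAc-pentapeptide and M. flavus membrane vesicles containing MraY and MurG were then added, and lipid II formation was monitored.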

[18] = Binding affinity to undecaprenyl phosphate (C55-P) in large unilamellar vesicles comprising 1,2-dioleoyl-sn-glycero-3-phosphocholine containing 1.5 mol % C55-P by ITC analysis
Summary of the method: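 Isothermal titration calorimetry: DOPC vesicles containing 1.5 mol% C55-P were titrated into the antibiotic solution in HEPES buffer with CaCl2. Heat was plotted against molar ratio.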

| SMILES | Activity (Staphylococcus simulans [1]) | Activity (Staphylococcus simulans [2]) | Activity (Staphylococcus simulans [3]) | Activity (Staphylococcus simulans [4]) | Activity (Staphylococcus simulans [5]) | Activity (Staphylococcus simulans [6]) | Activity (Staphylococcus simulans [7]) | Activity (Staphylococcus simulans [8]) | MIC (Staphylococcus aureus [9]) [µg/mL] | MIC (Staphylococcus aureus [10]) [µg/mL] | MIC (Staphylococcus simulans [11]) [µg/mL] | MIC (Staphylococcus simulans [12]) | Activity [13] | Activity (Staphylococcus aureus [14]) | Activity [15] | Activity [16] | Activity [17] | Kd [18] [nM] |
| --- | --- | --- | --- | --- | --- | --- | --- | --- | --- | --- | --- | --- | --- | --- | --- | --- | --- | --- |
| CCCCCCCCCC(=O)N[C@@H](Cc1c[nH]c2ccccc12)C(=O)N[C@H](CC(N)=O)C(=O)N[C@@H](CC(=O)O)C(=O)N[C@H]1CNC(=O)[C@@H](Cc2c[nH]c3ccccc23)NC(=O)[C@H](CCC(=O)O)NC(=O)[C@@H](CO)NC(=O)CNC(=O)[C@H](CC(=O)O)NC(=O)[C@@H](C)NC(=O)[C@H](CC(=O)O)NC(=O)[C@H](CCCN)NC(=O)CNC1=O | Active | Active | Active | Active | Active | Active | Active | Active | – | – | – | – | – | – | – | – | – | – |
| CCCCCCCCCC(=O)N[C@@H](Cc1c[nH]c2ccccc12)C(=O)N[C@H](CC(N)=O)C(=O)N[C@@H](CC(=O)O)C(=O)N[C@@H]1C(=O)NCC(=O)N[C@@H](CCCN)C(=O)N[C@@H](CC(=O)O)C(=O)N[C@H](C)C(=O)N[C@@H](CC(=O)O)C(=O)NCC(=O)N[C@H](CO)C(=O)N[C@@H]([C@@H](C)CC(=O)O)C(=O)N[C@@H](CC(=O)c2ccccc2N)C(=O)O[C@@H]1C | – | – | – | – | – | – | – | – | 0.25 (≈ 0.154 µM) | 0.125 | 0.031 | ≤ 0.031 µg/mL | – | – | – | – | – | – |
| CCCCCCCCCC(=O)N[C@@H](Cc1c[nH]c2ccccc12)C(=O)N[C@H](CC(N)=O)C(=O)N[C@@H](CC(=O)O)C(=O)N[C@H]1CNC(=O)[C@H]2CCCN2C(=O)[C@H]([C@@H](C)CC)NC(=O)[C@@H]([C@@H](C)O)NC(=O)CNC(=O)[C@H](CC(=O)O)NC(=O)[C@@H](C)NC(=O)[C@H](CC(=O)O)NC(=O)CNC(=O)[C@H]2CCCCN2C1=O | Active | Active | Active | Active | Active | Active | Active | Active | – | – | – | inactive | Active | – | – | – | – | – |
| CCCCCCCCCC(=O)N[C@@H](Cc1c[nH]c2ccccc12)C(=O)N[C@@H](CC(N)=O)C(=O)N[C@@H](CC(=O)O)C(=O)N[C@@H]1C(=O)NCC(=O)N[C@@H](CCCN)C(=O)N[C@H](CC(=O)O)C(=O)N[C@H](C)C(=O)N[C@@H](CC(=O)O)C(=O)NCC(=O)N[C@H](CO)C(=O)N[C@@H]([C@@H](C)CC(=O)O)C(=O)N[C@@H](CC(=O)c2ccccc2N)C(=O)O[C@@H]1C | Active | Active | Active | Active | Active | Active | Active | Active | – | – | – | – | – | inactive | inactive | inactive | inactive | – |
| CCCCCCCCCC(=O)N[C@@H](Cc1c[nH]c2ccccc12)C(=O)N[C@H](CC(N)=O)C(=O)N[C@@H](CC(=O)O)C(=O)N[C@H]1CNC(=O)[C@@H](CC(=O)c2ccccc2N)NC(=O)[C@H](CCC(=O)O)NC(=O)[C@@H](CO)NC(=O)CNC(=O)[C@H](CC(=O)O)NC(=O)[C@@H](C)NC(=O)[C@H](CC(=O)O)NC(=O)[C@H](CCCN)NC(=O)[C@H]2CCCCN2C1=O | Active | Active | Active | Active | Active | Active | Active | Active | – | – | – | – | – | – | – | – | – | – |
| CCCCCCCCCC(=O)N[C@@H](Cc1c[nH]c2ccccc12)C(=O)N[C@H](CC(N)=O)C(=O)N[C@@H](CC(=O)O)C(=O)N[C@H]1CNC(=O)[C@@H](CC(=O)c2ccccc2N)NC(=O)[C@H](CCC(=O)O)NC(=O)[C@@H](CO)NC(=O)CNC(=O)[C@H](CC(=O)O)NC(=O)[C@@H](C)NC(=O)[C@H](CC(=O)O)NC(=O)[C@H](CCCN)NC(=O)CNC1=O | Active | Active | Active | Active | Active | Active | Active | Active | – | – | – | – | – | – | – | – | – | – |
| CCCCCCCCCC(=O)N[C@@H](Cc1c[nH]c2ccccc12)C(=O)N[C@H](CC(N)=O)C(=O)N[C@@H](CC(=O)O)C(=O)N[C@H]1CNC(=O)[C@H]2CCCN2C(=O)[C@H]([C@@H](C)CC)NC(=O)[C@@H]([C@@H](C)O)NC(=O)CNC(=O)[C@H](CC(=O)O)NC(=O)[C@@H](C)NC(=O)[C@H](CC(=O)O)NC(=O)CNC(=O)CNC1=O | Active | Active | Active | Active | Active | Active | Active | Active | – | – | – | – | – | – | – | – | – | – |
| CN[C@H](CC(C)C)C(=O)N[C@H]1C(=O)N[C@@H](CC(N)=O)C(=O)N[C@H]2C(=O)N[C@H]3C(=O)N[C@H](C(=O)N[C@H](C(=O)O)c4cc(O)cc(O)c4-c4cc3ccc4O)[C@H](O)c3ccc(c(Cl)c3)Oc3cc2cc(c3O[C@@H]2O[C@H](CO)[C@@H](O)[C@H](O)[C@H]2O[C@H]2C[C@](C)(N)[C@H](O)[C@H](C)O2)Oc2ccc(cc2Cl)[C@H]1O | inactive | inactive | inactive | – | – | – | – | – | – | – | – | – | – | – | – | – | – | – |
| CC[C@H](C)[C@@H]1NC(=O)[C@@H]([C@@H](C)O)NC(=O)CNC(=O)[C@H](CC(=O)O)NC(=O)CNC(=O)[C@H](CC(=O)O)NC(=O)CNC(=O)[C@H]2CCCCN2C(=O)[C@@H](NC(=O)[C@H](CC(=O)O)NC(=O)/C=C/CCCCCCCCCC(C)C)CNC(=O)[C@@H]2CCCN2C1=O ({Tetradecenoyl(2E,13-Me)}-D[Dap][dPip]GDGDG[d(aThr)]IP; lactam 2-C) | – | – | – | – | inactive | inactive | Active | inactive | 4 (≈ 3.21 µM) | 2 | 4 | ≤ 1 µg/mL | – | Active | Active | inactive | Dose-dependent effect | 7.3 |
| CCCCCCCCCC(=O)N[C@@H](Cc1c[nH]c2ccccc12)C(=O)N[C@H](CC(N)=O)C(=O)N[C@@H](CC(=O)O)C(=O)N[C@H]1CNC(=O)[C@H]2CCCN2C(=O)[C@H](CCC(=O)O)NC(=O)[C@@H](CO)NC(=O)CNC(=O)[C@H](CC(=O)O)NC(=O)[C@@H](C)NC(=O)[C@H](CC(=O)O)NC(=O)[C@H](CCCN)NC(=O)[C@H]2CCCCN2C1=O | Active | Active | Active | Active | Active | Active | Active | Active | – | – | – | inactive | Active | – | – | – | – | – |
| CCCCCCCCCC(=O)N[C@@H](Cc1c[nH]c2ccccc12)C(=O)N[C@H](CC(N)=O)C(=O)N[C@@H](CC(=O)O)C(=O)N[C@H]1CNC(=O)[C@@H](Cc2c[nH]c3ccccc23)NC(=O)[C@H](CCC(=O)O)NC(=O)[C@@H](CO)NC(=O)CNC(=O)[C@H](CC(=O)O)NC(=O)[C@@H](C)NC(=O)[C@H](CC(=O)O)NC(=O)[C@H](CCCN)NC(=O)[C@H]2CCCCN2C1=O | Active | Active | Active | Active | Active | Active | Active | Active | – | – | – | – | – | – | – | – | – | – |

— ChEMBL document CHEMBL4680073, “Total Synthesis of Laspartomycin C and Characterization of Its Antibacterial Mechanism of Action” (J Med Chem, 2016)
